Screening data as filed in PubChem BioAssay.
An excerpt weighted towards active compounds, which were near 1.3% of everything screened.
Mdm2 ligase inh = inhibitors of human Mdm2 E3 ubiquitin ligase. Q00987. cell-based MDM2 ubiquitination luciferase reporter, 2 h; 0 = plate control, 100 = twice control, blank-subtracted. signal enhancement, % at 5 µM. 210,000 tested, 0.11% active. AID 1230;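 active means signal enhancement of 30% or more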;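 further: luminescence tracks abundance of the self-degrading MDM2-luciferase fusion protein; higher signal means inhibition of MDM2 E3 ligase activity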
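test system = mammalian cells stably expressing self-ubiquitinating, self-degrading MDM2 E3–luciferase fusion | quantity = 2000 cells/well | incubation = cell settling 4 h, compound treatment 2 h, both 37 °C | signal = luminescence with SteadyLite reagent, 15 min at room temperature | evaluation = % enhancement relative to plate controls after blank subtraction | benchmarks = plate controls and plate blanks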
Dynein transport = dynein cargo transport inhibition | z-score, hits read low | 220,000 tested, 0.47% active | 3617.4 mouse cells, GR-EGFP nuclear translocation imaging; test concentration mostly 20 µM; stimulated with dexamethasone, 1 µM; hits give low values;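 active means plate z-score of nuclear minus cytoplasmic receptor signal below a set negative limit, without overly bright fluorescence or cell loss, cut at about -3.5 in these data, passing the limit was not always enough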;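 further: z-score of nuclear minus cytoplasmic ring GR-EGFP intensity difference per well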
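medium = tetracycline-free induction medium containing charcoal-stripped FBS | probe or stimulus = dexamethasone, 1.0 µM final | timing = 48 h induction, then 1 h compound, then 30 min agonist, 37 °C | detection = automated 10x imaging of fixed Hoechst-stained cells | read-out basis = nuclear versus cytoplasmic GR-EGFP signal, averaged per well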
S1P4 agonist = agonists of human S1P4 receptor; O95977; S1P4-expressing cell line, agonist reporter assay; activation, % at 4.98 µM; 220,000 tested, 0.35% active; in the data active means activation above about 11%;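 further: 0% = DMSO vehicle and 100% = reference agonist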
S1P4 antag = antagonists of human S1P4 receptor; S1P4-expressing cells, antagonist mode, reporter read-out; inhibition, % at 4.98 µM; 220,000 tested, 0.26% active; in the data active means inhibition above about 29%;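 further: 0% = wells stimulated with agonist and 100% = vehicle wells without agonist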
S1P3 antagonist = S1P3 (human) receptor antagonism; Q99500; CHO S1P3 NFAT-BLA reporter, FRET fluorescence, antagonist mode; inhibition, % at 4.98 µM; 170,000 tested, 0.27% active;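 active means inhibition above the plate cutoff, the mean inhibition of test wells on that plate plus 3 SD, cut at about 28% in these data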;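 further: cells challenged with S1P at its EC80 of 0.8 µM; blue over green emission ratio from cleaved BLA substrate after 4 h stimulation; 0% = S1P-stimulated wells and 100% = unstimulated DMSO-only wells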
Target sequence (Q99500 whole entry, looked up): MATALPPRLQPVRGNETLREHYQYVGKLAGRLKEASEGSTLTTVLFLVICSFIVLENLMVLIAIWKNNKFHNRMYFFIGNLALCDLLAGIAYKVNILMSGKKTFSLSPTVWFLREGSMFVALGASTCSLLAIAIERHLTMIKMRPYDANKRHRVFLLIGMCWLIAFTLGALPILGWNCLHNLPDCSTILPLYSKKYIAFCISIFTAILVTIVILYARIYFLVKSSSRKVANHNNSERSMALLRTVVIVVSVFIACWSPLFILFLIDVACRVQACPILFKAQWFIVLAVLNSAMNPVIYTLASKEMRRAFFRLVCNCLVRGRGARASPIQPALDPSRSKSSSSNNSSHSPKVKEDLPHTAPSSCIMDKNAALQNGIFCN
Hsp70 act = transcriptional activators of Hsp70; HeLa Hsp70 promoter luciferase reporter, luminescence; scaled: vehicle 0, proteasome-inhibitor control 100%; AID 1203; 200,000 tested, 0.04% active; activation, % at 10 µM;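 active means activation above the mean across all tested compounds plus 3 SD, cutoff set per campaign, cut at about 5.5% in these data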;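 further: 100% = MG132 at 30 µM as the positive control and 0% = DMSO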
S1P4 agonist cf = human S1P4 agonism, confirmation; S1P4 agonist cell-based reporter assay; 740 tested, 7% active; AID 1523; activation, % at 4.98 µM; shares compounds with S1P4 agonist; in the data active means activation above about 12%;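 further: 0% = vehicle and 100% = full reference agonist response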
S1P1 agonist = human S1P1 agonism as S1P4 agonist counter-screen; 740 tested, 4% active; activation, % at 4.98 µM; shares compounds with S1P4 agonist; S1P1 agonist cell-based assay, activation; AID 1563; in the data active means activation above about 21%;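 further: 0% = vehicle wells and 100% = reference agonist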
Numbers without * were called inactive; · = no result given; ! = a repeat was not active.

SMILES | Mdm2 ligase inh | Dynein transport | S1P4 agonist | S1P4 antag | S1P3 antagonist | Hsp70 act | S1P4 agonist cf | S1P1 agonist
CCN=c1scc(C)n1/N=C/c1ccsc1 | 0 | 2.9 | 165* | -5 | 18 | 1 | -1 | 9
CC(C)/C=N/Nc1nc(-c2ccc(Br)cc2)cs1 | -7 | 1.2 | 34* | 8 | -33 | 0 | -2 | 12
COC(=O)c1sccc1NC(=S)N1CCN(c2cccc(C)c2C)CC1 | 7 | -1.2 | 23* | -11 | 1 | 0 | -2 | 4
Cc1cc2c(NS(=O)(=O)c3ccc(F)cc3)cccc2nn1 | -8 | -0.096 | 116* | -6 | -6 | · | -1 | 2
O=C(O)c1ccc(N2C(=O)/C(=C/C=C/c3ccccc3)SC2=S)cc1 | -6 | -1.1 | 15* | 0 | 1 | 0 | -2 | 0
CCOC(=O)c1cc2ccc(OC(=O)c3ccco3)cc2oc1=O | -3 | 0.032 | 149* | -156 | -144 | 0 | 84* | 96*
CCOC(=O)c1nc2sc3c(c2c(=O)n1C(C)C(=O)OCC)CCCC3 (stereo not given) | -2 | -1.1 | 4 | 5 | 5 | 0 | · | ·
CN(C)c1nc(N(C)C)nc(N2CC(=O)N(c3ccccc3)C2=N)n1 | -8 | -0.11 | -2 | 4 | 8 | 0 | · | ·
CCNS(=O)(=O)c1cc(OC)ccc1OC | -34 | 3.8 | 16* | -2 | · | 0 | -1 | 1
O=C(Nc1ncccn1)c1cc([N+](=O)[O-])cc([N+](=O)[O-])c1 | 1 | -0.75 | 1 | 0 | -4 | 0 | · | ·
CC(C)N1CCN(Cc2cccs2)CC1CCO (stereo not given) | -14 | 2.5 | 64* | 8 | -16 | 0 | -2 | 4
COc1cc(C2NC(=O)C(C#N)=C(Nc3cccc(C)c3)S2)ccc1O (stereo not given) | 3 | -0.063 | 22*! | 12 | -8 | · | 0 | 1
CC/C(=N\O)c1c(O)c2c(n(-c3ccccc3)c1=O)CCCC2 | -1 | -0.11 | 22* | -8 | -50 | 0 | -1 | 0
Cc1ccc(CN(c2ccc(C(=O)NCC3CCCO3)cc2)S(C)(=O)=O)cc1 (stereo not given) | -9 | -0.82 | 30* | -9 | -8 | 0 | -1 | 9
O=C(N=Nc1c(O)[nH]c2ccc(F)cc12)C1COc2ccccc2O1 (stereo not given) | -16 | -0.41 | 2 | -10 | 2 | · | · | ·
CN1CCN(C(=S)c2ccc([N+](=O)[O-])cc2)CC1 | 8 | -0.25 | 0 | 8 | -6 | 0 | · | ·
C/[N+]([O-])=C\C1C(=O)CCCC1=O | -6 | -0.43 | 0 | -4 | 11 | 0 | · | ·
O=C(NCCCN1CCCC1)[C@H](CSCc1ccccc1)N1Cc2ccccc2C1=O | 4 | -0.45 | 0 | 10 | -7 | · | · | ·
CC(C)CCOP(=O)(c1ccccc1)c1ccccc1 | 1 | 0.33 | 58* | -21 | -7 | 0 | -1 | 2
CC1=CC(C)(C)[N+](C)=CN1c1ccccc1 | -6 | -0.52 | 33* | -8 | -7 | 0 | -1 | 4
C=Cn1cc[n+](CC(=O)c2ccc(C)cc2)c1 | -15 | -0.59 | 18* | -3 | 3 | 0 | -2 | -4
Cc1ccc(C)c(N2CCN(c3ccc(N4C(=O)COCC4=O)cc3[N+](=O)[O-])CC2)c1 | -1 | -0.77 | 1 | -11 | -2 | 0 | · | ·
CCOC(=O)COc1cccc2c(=O)n(CC(=O)NCc3ccccc3)ccc12 | 9 | -0.45 | 1 | 27 | 17 | · | · | ·
Cc1ccccc1-n1c(SCC(=O)N/N=C/C=C/c2ccccc2[N+](=O)[O-])nc2ccccc2c1=O | -5 | 0.4 | 14* | -15 | 15 | 0 | -3 | -12
CCOC(=O)c1cc(NC(=O)c2ccc(OC)cc2)c(=O)oc1-c1ccccc1 | -8 | 0.45 | 22* | 13 | · | 0 | -2 | 10
SMILES | Mdm2 ligase inh | Dynein transport | S1P4 agonist | S1P4 antag | S1P3 antagonist | Hsp70 act | S1P4 agonist cf | S1P1 agonist
CCOC(=O)c1cccc(NC(=O)Nc2ccc3c(c2)C(=O)OC3)c1 | -1 | -0.039 | -2 | 4 | -2 | · | · | ·
CCOCCCNS(=O)(=O)c1ccc(NC(=O)N2c3ccccc3Sc3ccccc32)cc1 | -1 | -0.32 | 34* | 0 | · | 0 | -3 | -9
CC(=O)N1CCC2(CC1)C/C(=N\NC(=S)Nc1ccc(C)cc1)c1cc(O)ccc1O2 | -16 | 0.00068 | 2 | 6 | -4 | 0 | · | ·
COc1ccc(CCNc2c([N+](=O)[O-])c(=O)oc3ccccc23)cc1OC | -22 | -0.74 | 1 | -13 | · | 0 | · | ·
Cc1ccc2ccc(C(Nc3ccccn3)c3ccccc3)c(O)c2n1 (stereo not given) | 23 | 0.54 | 0 | 4 | · | 0 | · | ·
Cc1ccc(/C=C/C(=O)O)cc1S(=O)(=O)N(CCO)CCO | -7 | 0.016 | 37* | 17 | -9 | 0 | -1 | -8
O=C(COC(=O)c1ccccn1)NCc1ccccc1Cl | -14 | 1.1 | 27* | -8 | -11 | 0 | -1 | 2
COc1ccc(-c2cc(-c3ccccc3)c(C#N)c(S(C)(=O)=O)n2)cc1 | -4 | -1.6 | 1 | 12 | · | 0 | · | ·
Nc1nonc1NC(=O)CSc1ncccc1C(=O)O | 6 | -0.41 | 45* | 1 | -28 | 0 | -2 | -1
Cc1ccc(NC(=O)/C(C#N)=C(\N)C(Cl)(Cl)Cl)nc1 | -20 | -3.4 | 2 | 1 | -4 | 0 | · | ·
Cc1nn(C)c(Sc2ccccc2N)c1[N+](=O)[O-] | -3 | 0.26 | 0 | 0 | -2 | 0 | · | ·
Clc1ccc(-n2cccc2CN2CCc3c([nH]c4ccccc34)C2c2ccccn2)nc1 (stereo not given) | -13 | -0.36 | 0 | 11 | 14 | 0 | · | ·
CCCN(CCC)c1ccc(/C=C/c2ccc3cc(OCC)ccc3n2)cc1 | -5 | 0.3 | 17* | -10 | 2 | · | 30* | 47*
COc1ccc(C(=O)NCCN2C(=O)S/C(=C\c3cccnc3)C2=O)cc1[N+](=O)[O-] | -8 | -0.54 | -1 | 9 | 2 | · | · | ·
Cc1ccc2cc(C)c(SCC(=O)NCc3ccco3)nc2c1 | -8 | 0.73 | 0 | -6 | -12 | 0 | · | ·
COc1ccc(CCNC(=O)COC(=O)C23CC4CC(CC(C4)C2)C3)cc1 | -7 | 0.63 | 11* | -3 | -3 | 0 | 0 | -5
N#Cc1nc(Cc2cccc3ccccc23)oc1NCCCN1CCOCC1 | -8 | -0.41 | 2 | -5 | 8 | 0 | · | ·
O=C(NC(=O)c1ccccc1O)c1ccc2c(c1)CCO2 | -51 | 1.2 | -1 | -2 | 2 | · | · | ·
CCOC(=O)c1ccc(NC(=O)N2CCN(Cc3cccc(F)c3)CC2)cc1 | 10 | 0.33 | 17* | 7 | 1 | 0 | -2 | 2
